The target of data set [1] is cGMP-dependent 3',5'-cyclic phosphodiesterase (Homo sapiens, UniProt O00408). In words: Inhibition of PDE2 catalytic domain (unknown origin).
Data set [2] can be described thus: Half life in human liver microsomes. It counts as ADME, Microsome.
Data set [3] addresses 3',5'-cyclic-AMP phosphodiesterase 4B (Homo sapiens, UniProt Q07343). In words: Inhibition of PDE4B catalytic domain (unknown origin). In a few lines: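 Each IC50 is the mean of at least two independent determinations. Each curve had 10 half-log dilutions, centred near the 50% inhibition level, with each point run in duplicate.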
Data set [4] can be described thus: Half life in Sprague-Dawley rat at 1 mg/kg, iv. Type of data set: ADME, organism-based. The arrangement: dose 1 mg/kg, route intravenous. As to conditions: in vivo. In outline:
(§1)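 Male Sprague–Dawley rats, two animals per route. Dosing was either intravenous at 1 mg/kg or oral at 10 mg/kg. Pharmacokinetic parameters were derived from these dosings.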

Data set [5] in a line: Clearance in Sprague-Dawley rat at 1 mg/kg, iv and 10 mg/kg, po. It counts as ADME, organism-based. Conditions: in vivo. In a few lines:
as §1

A short description of data set [6]: AUC in Sprague-Dawley rat at 10 mg/kg, po. The arrangement: dose 10 mg/kg, route oral. Type of data set: ADME, organism-based. As to conditions: plasma. In a few lines:
as §1

Data set [7] in a line: Oral bioavailability in Sprague-Dawley rat at 10 mg/kg. Conditions: in vivo. It counts as ADME, organism-based. In a few lines: as §1
Data set [8] is described as follows: Volume of distribution at steady state in Sprague-Dawley rat at 1 mg/kg, iv and 10 mg/kg, po. It counts as ADME, organism-based. Conditions: in vivo, read-out: Vdss. In a few lines: as §1
Data set [9] can be described thus: Tmax in Sprague-Dawley rat at 10 mg/kg, po. Type of data set: ADME, organism-based. The arrangement: dose 10 mg/kg, route oral. As to conditions: in vivo. In a few lines:
as §1

The nature of data set [10]: Half life in rat liver microsomes. It counts as ADME, Microsome. A general note: Microsomes from liver hold many membrane-bound enzymes, among them those of drug oxidation.
Another data set deals with Brain. The data set can be described thus: Total drug level in brain of medial meniscal transection rat osteoarthritis pain model at 10 mg/kg, sc administered on day 28 post medial meniscal transection surgery measured at 1 hr to 3 hrs. It counts as ADME, organism-based. The arrangement: dose 10 mg/kg, route subcutaneous. As to conditions: read-out: Drug uptake, in vivo.

Data set [11] deals with Rattus norvegicus. The data set can be described thus: Analgesic activity in medial meniscal transection rat osteoarthritis pain model assessed as inhibition of change in hind paw weight distribution at 10 mg/kg, sc administered on day 28 post medial meniscal transection surgery measured after 1 hr relative to vehicle-treated control. It counts as functional. As to conditions: route subcutaneous. In outline:
(§2)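 The rats were assessed for hind paw weight distribution. On day 28 after surgery they received a single subcutaneous dose of compound or vehicle and were reassessed 1 and 3 h post dose. N = 6 rats per group, data as mean ± SEM. Significance was tested by one-way ANOVA with Dunnett's test against vehicle at the same time point, P < 0.05.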

Data set [12] concerns Rattus norvegicus. The data set can be described thus: Analgesic activity in medial meniscal transection rat osteoarthritis pain model assessed as inhibition of change in hind paw weight distribution at 10 mg/kg, po administered on day 28 post medial meniscal transection surgery measured after 1 hr relative to vehicle-treated control. It counts as functional.
The nature of data set [13]: Fraction unbound in plasma of medial meniscal transection rat osteoarthritis pain model at 10 mg/kg, sc administered on day 28 post medial meniscal transection surgery measured at 1 hr to 3 hrs. The arrangement: dose 10 mg/kg, route subcutaneous. It counts as ADME, organism-based.
The nature of data set [14]: Fraction unbound in brain of medial meniscal transection rat osteoarthritis pain model at 10 mg/kg, sc administered on day 28 post medial meniscal transection surgery measured at 1 hr to 3 hrs. Type of data set: ADME, organism-based. The arrangement: dose 10 mg/kg, route subcutaneous.
Data set [15] can be described thus: Plasma concentration in medial meniscal transection rat osteoarthritis pain model at 10 mg/kg, sc administered on day 28 post medial meniscal transection surgery measured at 1 hr. Type of data set: ADME, organism-based. The arrangement: dose 10 mg/kg, route subcutaneous. In outline: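 Plasma was sampled 1 h after a single subcutaneous 10 mg/kg dose in the rat osteoarthritis pain model. Free concentration was derived using the rat plasma free fraction.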

Data set [16] concerns Rattus norvegicus. In words: Analgesic activity in medial meniscal transection rat osteoarthritis pain model assessed as inhibition of change in hind paw weight distribution at 10 mg/kg, sc administered on day 28 post medial meniscal transection surgery measured after 3 hrs relative to vehicle-treated control. Type of data set: functional. Conditions: route subcutaneous. In a few lines:
as §2

Data set [17] relates to Rattus norvegicus. In words: Analgesic activity in medial meniscal transection rat osteoarthritis pain model assessed as inhibition of change in hind paw weight distribution at 10 mg/kg, po administered on day 28 post medial meniscal transection surgery measured after 3 hrs relative to vehicle-treated control. It counts as functional.

Chain of 3',5'-cyclic-AMP phosphodiesterase 4B (Q07343 whole entry, the tested form may be a part): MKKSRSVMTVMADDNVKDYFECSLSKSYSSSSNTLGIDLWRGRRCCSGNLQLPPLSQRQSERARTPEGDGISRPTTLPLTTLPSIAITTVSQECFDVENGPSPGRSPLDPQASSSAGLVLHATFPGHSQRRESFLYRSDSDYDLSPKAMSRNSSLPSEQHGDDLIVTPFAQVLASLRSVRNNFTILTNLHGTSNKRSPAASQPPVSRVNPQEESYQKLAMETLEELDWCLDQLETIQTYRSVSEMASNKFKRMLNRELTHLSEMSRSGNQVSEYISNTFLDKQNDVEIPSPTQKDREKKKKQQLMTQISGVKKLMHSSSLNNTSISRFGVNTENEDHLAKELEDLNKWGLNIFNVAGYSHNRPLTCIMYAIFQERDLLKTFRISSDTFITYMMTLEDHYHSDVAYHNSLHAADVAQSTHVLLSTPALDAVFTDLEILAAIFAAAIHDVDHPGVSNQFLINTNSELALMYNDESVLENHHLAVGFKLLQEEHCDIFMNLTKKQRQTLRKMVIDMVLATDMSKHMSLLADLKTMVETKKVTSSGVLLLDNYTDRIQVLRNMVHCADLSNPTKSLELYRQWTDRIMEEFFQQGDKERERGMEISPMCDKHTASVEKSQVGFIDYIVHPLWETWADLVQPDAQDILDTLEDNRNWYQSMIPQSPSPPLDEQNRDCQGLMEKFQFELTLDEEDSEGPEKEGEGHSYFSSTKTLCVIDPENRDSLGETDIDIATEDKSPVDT
Chain of cGMP-dependent 3',5'-cyclic phosphodiesterase (O00408 whole entry, the tested form may be a part): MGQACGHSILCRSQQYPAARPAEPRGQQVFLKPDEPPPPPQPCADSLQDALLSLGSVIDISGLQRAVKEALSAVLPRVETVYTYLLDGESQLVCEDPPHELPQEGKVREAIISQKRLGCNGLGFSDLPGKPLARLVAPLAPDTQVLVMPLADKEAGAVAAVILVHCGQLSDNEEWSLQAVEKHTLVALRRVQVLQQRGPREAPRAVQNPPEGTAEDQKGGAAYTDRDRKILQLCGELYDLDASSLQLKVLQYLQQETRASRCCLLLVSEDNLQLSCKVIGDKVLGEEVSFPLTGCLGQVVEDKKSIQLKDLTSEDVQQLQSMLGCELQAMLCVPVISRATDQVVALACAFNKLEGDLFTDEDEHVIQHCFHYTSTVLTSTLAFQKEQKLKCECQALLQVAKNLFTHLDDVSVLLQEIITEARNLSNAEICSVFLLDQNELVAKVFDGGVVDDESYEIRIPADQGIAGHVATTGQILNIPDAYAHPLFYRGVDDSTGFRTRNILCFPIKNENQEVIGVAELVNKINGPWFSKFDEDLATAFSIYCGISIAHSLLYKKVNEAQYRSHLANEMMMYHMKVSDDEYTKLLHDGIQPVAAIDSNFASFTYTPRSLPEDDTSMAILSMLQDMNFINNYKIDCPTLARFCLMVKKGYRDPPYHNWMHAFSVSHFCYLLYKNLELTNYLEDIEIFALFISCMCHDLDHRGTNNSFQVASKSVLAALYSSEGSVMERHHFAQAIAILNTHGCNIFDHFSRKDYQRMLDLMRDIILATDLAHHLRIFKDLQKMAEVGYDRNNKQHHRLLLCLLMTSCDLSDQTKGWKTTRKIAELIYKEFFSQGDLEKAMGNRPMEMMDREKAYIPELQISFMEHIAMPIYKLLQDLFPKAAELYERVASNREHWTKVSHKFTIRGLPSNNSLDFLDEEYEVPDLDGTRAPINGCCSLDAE

Regarding `COc1ccc(-c2cc(C3=Nc4c(C(C)(C)C)nn(CCO)c4C(=O)NC3)ccc2OC)c(OC)c1`, the IC50 (commonly the point on the concentration scale where inhibition reaches its midpoint) in [1] is 3.4 nM; in [3], 741 nM. Besides, in data set [2], the half-life (usually the time in which the quantity being followed falls by half) was found to be 43 min.
With `CCC(CC)c1nn(CCO)c2c1N=C(c1ccc(-n3ccnc3C)cc1)CNC2=O`, the half-life in data set [4] was 31.8 min. The same compound came in with a clearance in data set [5] of 70 mL/min/kg. The area under the curve (AUC) (as a rule, the area under the concentration-time curve, a measure of exposure) in data set [6] stood at 1660 ng·h/mL. Besides, in data set [7], the bioavailability (in general, dose-corrected exposure relative to a reference, in per cent) came out at 75%. Moreover, the Vd in data set [8] was determined as 1.1 L/kg. In data set [9], the Tmax – broadly, the time from dosing to the highest level – came to 135 min.
Consider `CCC(C)(C)c1nn(CCO)c2c1N=C(c1ccc(-n3ccnc3C)cc1)CNC2=O`, for which, in data set [2], the half-life worked out at 6.9 min.
As to `COc1ccc(C2=Nc3c(C(C)(C)C)nn(CCO)c3C(=O)NC2)cc1-c1cnn(C)c1`, the IC50 in [1] came out at 6.8 nM; in data set [3], 110 nM. In [2], the half-life worked out at 59 min.
Take `COc1ccc(C2=Nc3c(C(C)(C)C)nn(CCO)c3C(=O)NC2)cc1-c1cnc(N(C)C)cc1C`: the results for the IC50 in data set [1] and in data set [3] were 1.3 nM and 534 nM, respectively. This compound also yielded a half-life in data set [2] of 74 min.
Regarding `COc1ncc(-c2cc(C3=Nc4c(C(C)(C)C)nn(CCO)c4C(=O)NC3)ccc2OC)c(OC)n1`, the values for the IC50 in data set [1] and in data set [3] were 9.3 nM and 138 nM, respectively. This compound also yielded a half-life in data set [2] of 36 min.
As to `COc1ccc(C2=Nc3c(C(C)(C)C)nn(CCO)c3C(=O)NC2)cc1-c1cnc(N2CCCC2)nc1`, the half-inhibitory concentration (IC50) in data set [1] worked out at 1.2 nM; in data set [3] it was 410 nM. This compound showed a half-life in data set [2] of 33 min.
Consider `COc1ccc(C2=Nc3c(C(C)(C)C)nn(CCO)c3C(=O)NC2)cc1-c1cnc(N2CCOCC2)nc1`, for which the results for the IC50 in [1] and in [3] were 1.4 nM and 265 nM, respectively. For the same compound, the half-life in data set [2] was 39 min.
The matching figures for `COc1ccc(-c2cc(C3=Nc4c(C(C)(C)C)nn(CCO)c4C(=O)NC3)ccc2OC)c(OC)n1`: 1.8 nM, 418 nM and 57 min.
The matching figures for `COc1ccc(C2=Nc3c(C(C)(C)C)nn(CCO)c3C(=O)NC2)cc1-c1cnc(N(C)C)nc1`: 2.5 nM, 695 nM and 36 min.
On to `COc1ccc(C2=Nc3c(C(C)(C)C)nn(CCO)c3C(=O)NC2)cc1-c1cnc(N2CCCCC2)nc1`, for which the IC50 in [1] turned out to be 2.5 nM; in data set [3], 353 nM. The same compound showed a half-life in [2] of 18 min.
As for `COc1ncc(-c2cc(C3=Nc4c(C(C)(C)C)nn(CCO)c4C(=O)NC3)ccc2OC)cn1`, the half-life in [10] is above 60 min; in data set [4], 90 min; in data set [2], 34 min. In addition, the concentration in the data set on Brain worked out at 475 nM. Further, the inhibition in vivo (in general, the share of the control response that was lost under treatment) at 10 mg/kg in the data set with Rattus norvegicus [11] worked out at 79%; in the data set with Rattus norvegicus [12] it was 44%. The clearance in data set [5] is 27 mL/min/kg. Besides, the exposure (AUC) in [6] was 4530 ng·h/mL. This compound displayed a bioavailability in data set [7] of 78%. In addition, the Vd in [8] amounted to 3.02 L/kg. For the same compound, the time to peak (Tmax) in data set [9] amounted to 180 min. In addition, the fraction unbound (usually free concentration divided by total concentration) in data set [13] stood at 0.032; in data set [14], 0.009. The concentration for half-maximal inhibition (IC50) in data set [3] is 562 nM. In [15], this compound showed a concentration at 1 h of 2500 nM.
On to `COc1ccc(C2=Nc3c(C(C)(C)C)nn(CCCO)c3C(=O)NC2)cc1-c1ccccc1SC`, for which the results for the IC50 in data set [1] and in data set [3] were 505 nM and 100000 nM, respectively. In [2], this compound gave a half-life of 51 min.
`COc1ccc(C2=Nc3c(C(C)(C)C)nn(CCCO)c3C(=O)NC2)cc1-c1ccc(F)cc1F`: the figures for the half-maximal inhibitory concentration (IC50) in data set [1] and in [3] were 483 nM and 100000 nM, respectively. Also, the half-life in data set [2] was found to be 120 min.
In the case of `COc1ccc(C2=Nc3c(C(C)(C)C)nn(CCCO)c3C(=O)NC2)cc1-c1ccccc1F`, the IC50 is 586 nM in data set [1] and 8160 nM in data set [3]. The compound also displayed a half-life in data set [2] of 48 min.
`COc1ccccc1-c1cc(C2=Nc3c(C(C)(C)C)nn(CCCO)c3C(=O)NC2)ccc1OC`: the IC50 in data set [1] is 156 nM; in data set [3], 2070 nM. Further, the half-life in [2] was determined as 82 min.
For `COc1ccc(OC)c(-c2cc(C3=Nc4c(C(C)(C)C)nn(CCCO)c4C(=O)NC3)ccc2OC)c1`, the IC50 in data set [1] was 46 nM; in data set [3], 8110 nM. This compound gave a half-life in data set [2] of 61 min.
As for `COc1ccc(-c2cc(C3=Nc4c(C(C)(C)C)nn(CCCO)c4C(=O)NC3)ccc2OC)c(OC)c1`, the IC50 in data set [1] worked out at 14 nM; in data set [3], 100000 nM. The compound also displayed a half-life in [2] of 120 min.
The matching figures for `COc1ccc(C2=Nc3c(C(C)(C)C)nn(CCCO)c3C(=O)NC2)cc1-c1ccc(C(=O)O)cc1`: 40 nM, 27000 nM and 120 min.
Regarding `COc1ccc(-c2cc(C3=Nc4c(C(C)(C)C)nn(CCCO)c4C(=O)NC3)ccc2OC)cn1`, the concentration for half-maximal inhibition (IC50) in data set [1] was 70 nM; in data set [3], 6190 nM. The half-life in data set [2] is 120 min.
Turning to `COc1ccc(C2=Nc3c(C(C)(C)C)nn(CCCO)c3C(=O)NC2)cc1-c1cnn(C)c1`, the half-life was 43.8 min in data set [4] and 120 min in data set [2]. Besides, the clearance in data set [5] is 43 mL/min/kg. Also, the IC50 in [1] came to 36 nM; in data set [3], 6740 nM. The compound further had an area under the curve (AUC) in data set [6] of 1160 ng·h/mL. The bioavailability in [7] came to 31%. Moreover, the Vd in data set [8] amounted to 2 L/kg. In addition, the time of peak concentration (Tmax) in data set [9] is 30 min.
On to `COc1ccc(C2=Nc3c(C(C)(C)C)nn(CCCO)c3C(=O)NC2)cc1-c1cnc(N(C)C)cc1C`, for which the half-inhibitory concentration (IC50) in data set [1] turned out to be 18 nM; in data set [3], 5660 nM. Further, the half-life in data set [2] came out at 42 min.
As for `COc1ncc(-c2cc(C3=Nc4c(C(C)(C)C)nn(CCCO)c4C(=O)NC3)ccc2OC)c(OC)n1`, the IC50 in data set [1] was found to be 7 nM; in data set [3] it was 1920 nM. Moreover, the half-life in data set [2] was 120 min.
Turning to `CS(=O)(=O)c1ccc(C2=C(c3ccccc3)C(=O)OC2)cc1` [ROFECOXIB], the figures for the inhibition in vivo at 10 mg/kg with Rattus norvegicus [16] and in the data set with Rattus norvegicus [17] were 100% and 79%, respectively.

The values are drawn from ChEMBL document CHEMBL2385057 (Bioorg Med Chem Lett, 2013).
